Legend:
Bcl-2 [1] = biological target: T1, Bcl-2 (Homo sapiens, UniProt P10415); assay: FP based competitive binding assay, Bcl-2; details: versus 8
Bcl-xL [2] = biological target: T2, Bcl-xL (Homo sapiens, UniProt Q07817); assay: FP based competitive binding assay, Bcl-xL; details: versus 8
In short: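 Competitive fluorescence-polarization assay for Bcl-xL: pre-incubated Bcl-xL (10 nM) and fluorescent probe (2 nM) with serial dilutions of test compound, room temperature, 2 h, gentle shaking. Millipolarization plotted against total compound concentration. IC50 obtained by nonlinear regression; Ki calculated from IC50.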

[3] = tested on: H146 small-cell lung cancer cell line; assay: Cell growth inhibition assay; format: cell-based, Human
Bcl-2 [4] = biological target: T1, Bcl-2; details: read-out: Ki, binding to Bcl-2; cited from earlier work
Bcl-xL [5] = biological target: T2, Bcl-xL; details: read-out: Ki, binding to Bcl-xL; cited from earlier work
[6] = tested on: animal model of human cancer; details: cited from earlier work
[7] = tested on: H146 small-cell lung cancer xenograft; details: 25 mg/kg, i.v., 5 days per week for 2 weeks; cited from earlier work
[8] = cited from earlier work

T2 sequence (Q07817 whole entry): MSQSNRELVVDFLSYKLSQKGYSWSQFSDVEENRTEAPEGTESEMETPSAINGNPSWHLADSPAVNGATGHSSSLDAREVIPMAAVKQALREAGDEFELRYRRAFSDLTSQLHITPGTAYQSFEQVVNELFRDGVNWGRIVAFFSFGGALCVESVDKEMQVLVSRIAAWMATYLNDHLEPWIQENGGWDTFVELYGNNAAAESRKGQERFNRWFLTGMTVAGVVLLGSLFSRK
T1 sequence (P10415 whole entry): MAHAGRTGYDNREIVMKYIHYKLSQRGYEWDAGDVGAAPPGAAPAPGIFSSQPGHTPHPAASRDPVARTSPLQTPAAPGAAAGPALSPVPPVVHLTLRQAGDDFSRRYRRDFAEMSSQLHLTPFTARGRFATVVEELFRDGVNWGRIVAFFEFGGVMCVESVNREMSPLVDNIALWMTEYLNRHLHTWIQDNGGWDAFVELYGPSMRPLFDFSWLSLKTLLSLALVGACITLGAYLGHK

SMILES	Times less potent than compound 8 in binding to Bcl-2 (Bcl-2 [1]) [times]	Times less potent than compound 8 in binding to Bcl-xL (Bcl-xL [2]) [times]	Times less potent than compound 8 in H146 cell growth inhibition ([3]; versus 8) [times]	Ki (Bcl-2 [4]) [nM]	Ki (Bcl-xL [5]) [nM]	Tumor regression [6]	Times more potent than compound 4 in H146 cell growth inhibition ([3]; versus 4) [times]	Antitumor activity in H146 xenograft model [7]	Chemical stability [8]
Cc1c(C(N)=O)c(-c2cccc(N3CCN(c4ccc(NS(=O)(=O)c5ccc(N[C@H](CCN(C)C)CSc6ccccc6)c([N+](=O)[O-])c5)cc4)CC3)c2)c(-c2ccc(Cl)cc2)n1C [Compound 9, (R)-5-(4-Chlorophenyl)-4-(3-(4-(4-(4-(4-(dimethylamino)-1-(phenylthio)butan-2-ylamino)-3-nitrophenylsulfonamido)phenyl)piperazin-1-yl)phenyl)-1,2-dimethyl-1H-pyrrole-3-carboxamide]	4	2	6	–	–	–	–	–	–
CCn1c(C)c(C(=O)O)c(-c2cccc(N3CCN(c4ccc(NS(=O)(=O)c5ccc(N[C@H](CCN6CCC(O)CC6)CSc6ccccc6)c(S(=O)(=O)C(F)(F)F)c5)cc4)CC3)c2)c1-c1ccc(Cl)cc1 [Compound 6, BM-957]	–	–	–	< 1	< 1	achieved tumor regression	–	–	–
CCn1c(C)c(C(=O)O)c(-c2cccc(N3CCN(c4ccc(NS(=O)(=O)c5ccc(N[C@H](CCN(C)C)CSc6ccccc6)c([N+](=O)[O-])c5)cc4)CC3)c2)c1-c1ccc(Cl)cc1 [Compound 5]	–	–	–	< 1	< 1	–	8	failed to achieve long-lasting tumor regression	excellent chemical stability

Source: PMC3806060 (Journal of medicinal chemistry, 2013)
